Article PMC4347663 (Journal of medicinal chemistry, 2013)
Where a name gives a salt, the structure may show the parent alone.

Key:
REV-ERBα = target: T1, REV-ERBα (Homo sapiens, UniProt P20393); assay: REV-ERBα NCOR FRET assay; assay type: biochemical; details: purified REV-ERBα protein, in vitro
T1 sequence (P20393 1-614): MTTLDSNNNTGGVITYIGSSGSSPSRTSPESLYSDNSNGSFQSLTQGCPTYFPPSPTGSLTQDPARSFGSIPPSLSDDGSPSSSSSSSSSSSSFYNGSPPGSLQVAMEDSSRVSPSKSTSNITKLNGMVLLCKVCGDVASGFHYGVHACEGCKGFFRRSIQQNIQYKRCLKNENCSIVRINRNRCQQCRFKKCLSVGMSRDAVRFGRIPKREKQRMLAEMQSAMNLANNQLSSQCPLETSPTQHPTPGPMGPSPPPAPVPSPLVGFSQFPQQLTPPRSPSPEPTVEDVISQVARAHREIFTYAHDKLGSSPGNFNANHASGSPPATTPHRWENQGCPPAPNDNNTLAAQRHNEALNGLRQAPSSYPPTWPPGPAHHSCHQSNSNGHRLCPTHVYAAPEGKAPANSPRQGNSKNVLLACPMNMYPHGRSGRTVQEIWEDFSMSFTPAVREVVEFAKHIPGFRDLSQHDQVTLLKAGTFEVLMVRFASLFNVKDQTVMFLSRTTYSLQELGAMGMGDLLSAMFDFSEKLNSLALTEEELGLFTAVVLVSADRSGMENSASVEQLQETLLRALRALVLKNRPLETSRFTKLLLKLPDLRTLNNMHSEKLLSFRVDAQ

[1] = test system: BMAL1 expression (Bmal-promoter luciferase) in U2OS cells; assay: BMAL reporter gene assay in synchronized U2OS cells; assay type: cell-based, human; details: for BMAL1 Phase Delay: delay of peak of second cycle, 20 μM treated cells relative to DMSO treated cells; for inhibition at 20 µM: Homo sapiens, U2OS, 40 h, read-out: BMAL1 Supp.
IL-6 = assay: LPS-stimulated IL-6 expression in THP-1 cells; assay type: cell-based, human; details: six hours; for IL-6 transcript expression: 10 μM compound, LPS 10 μg/mL; for IL-6 secretion / expression: 1 μM compound, LPS 10 mcg/mL
Procedure, shortened: (§1)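 THP-1 cells kept at 3×105 to 8×10^5 cells/mL in RPMI1640 with 10% FBS. Cells were stimulated with LPS 10 μg/mL alongside DMSO or test compound at 10 μM, or at 1 μM in triplicate. After 6 h, cells were lysed and RNA was analysed by RT-qPCR with TATA box binding protein as housekeeping gene. Groups were compared by one-way ANOVA with Dunnett's post-hoc test.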

ABCA1 = ABCA1 expression in THP-1 cells; assay type: cell-based, human; details: six hours; for ABCA1 transcript expression: 10 μM compound, LPS 10 μg/mL; for ABCA1 levels: 1 μM compound, LPS 10 mcg/mL
Procedure, shortened: as §1

LXRα = target: T2, LXRα (Homo sapiens, UniProt Q13133); assay: LXRα radio ligand displacement binding; details: for LXRα Fold Sel.: selectivity for REV-ERBα over LXRα
T2 sequence (Q13133 1-447): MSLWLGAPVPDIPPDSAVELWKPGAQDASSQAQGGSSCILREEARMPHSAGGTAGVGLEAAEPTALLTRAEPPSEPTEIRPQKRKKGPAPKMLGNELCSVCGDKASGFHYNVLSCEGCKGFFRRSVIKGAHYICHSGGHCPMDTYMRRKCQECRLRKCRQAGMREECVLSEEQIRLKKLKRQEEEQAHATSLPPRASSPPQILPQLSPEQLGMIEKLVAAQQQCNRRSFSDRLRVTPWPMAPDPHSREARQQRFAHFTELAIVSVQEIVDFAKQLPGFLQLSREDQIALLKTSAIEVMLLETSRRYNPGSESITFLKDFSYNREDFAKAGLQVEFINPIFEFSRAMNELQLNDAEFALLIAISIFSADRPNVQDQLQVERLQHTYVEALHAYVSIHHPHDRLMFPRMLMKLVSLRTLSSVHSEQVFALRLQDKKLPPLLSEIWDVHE

[2] = IV and oral DMPK cassette dose experiment; assay type: in vivo, C57Bl/6 mice; details: for AUC(0-t) / Vd / clearance / half-life / Cmax / Tmax / bioavailability: male, C57Bl/6, mouse, plasma, 1 mg/kg; for bioavailability: F

AUC(0-t) ([2]; iv) [ng·h/mL]	Vd ([2]; iv) [L/kg]	clearance ([2]; iv) [mL/min/kg]	half-life ([2]; iv) [min]	AUC(0-t) ([2]; po) [ng·h/mL]	Cmax ([2]; po) [ng/mL]	Tmax ([2]; po) [min]	bioavailability ([2]; po, 1 mg/Kg cassette, mice) [%]	LXRα Fold Sel. (LXRα)	Structure (SMILES)	recruitment of NCOR peptide fragment to REV-ERBα (in words) (REV-ERBα)	BMAL1 Phase Delay [1] [h]	IL-6 secretion / expression (IL-6)	ABCA1 levels (ABCA1)	further results
354	1.5	46.7	44.4	8.39	8.98	15	2.4	> 250 fold	O=[N+]([O-])c1ccc(CN(Cc2ccc(F)cc2)Cc2cccnc2)s1 [Compound 10, N-(4-Fluorobenzyl)-1-(5-nitrothiophen-2-yl)-N-(pyridin-3-ylmethyl)methanamine hydrochloride salt]	–	0	significant reduction of IL-6 secretion	no measurable effect on ABCA1 levels	–
361	1.8	46.7	76.2	10.2	9.14	15	3.5	100 fold	N#Cc1ccc(CN(Cc2ccc(Cl)cc2)Cc2cccnc2)s1 [Compound 16, 5-(((4-Chloro-benzyl)(pyridin-3-ylmethyl)amino)methyl)thiophene-2-carbonitrile hydrochloride salt]	–	0	significant reduction of IL-6 secretion	no measurable effect on ABCA1 levels	–
–	–	–	–	–	–	–	–	<1 fold	Clc1ccc(CN(Cc2cccnc2)Cc2nccs2)cc1 [Compound 20, N-(4-Chlorobenzyl)-1-(pyridin-3-yl)-N-(thiazol-2-ylmethyl)methanamine]	complete loss of activity	–	–	–	–
375	1.4	43.3	44.4	9.39	9.94	15	3	–	N#Cc1ccc(CN(Cc2cccnc2)Cc2ccc(F)c(F)c2)s1 [Compound 23, 5-(((3,4-Difluorobenzyl)(pyridin-3-ylmethyl)amino)methyl)thiophene-2-carbonitrile]	–	–	significant reduction of IL-6 secretion	no measurable effect on ABCA1 levels	–
–	–	–	–	–	–	–	–	<1 fold	N#Cc1ccc(CN(Cc2cccnc2)Cc2ccccc2F)s1 [Compound 26, 5-(((2-Fluorobenzyl)(pyridin-3-ylmethyl)amino)methyl)thiophene-2-carbonitrile]	–	0	–	–	–

Further lines, the molecule ahead of its results:

Structure (SMILES)	AUC(0-t) ([2]; iv) [ng·h/mL]	Vd ([2]; iv) [L/kg]	clearance ([2]; iv) [mL/min/kg]	half-life ([2]; iv) [min]	AUC(0-t) ([2]; po) [ng·h/mL]	Cmax ([2]; po) [ng/mL]	Tmax ([2]; po) [min]	bioavailability ([2]; po, 1 mg/Kg cassette, mice) [%]	LXRα Fold Sel. (LXRα)	recruitment of NCOR peptide fragment to REV-ERBα (in words) (REV-ERBα)	BMAL1 Phase Delay [1] [h]	IL-6 secretion / expression (IL-6)	ABCA1 levels (ABCA1)	further results
CC(C)(C)OC(=O)CN(Cc1ccc(Cl)cc1)Cc1ccc([N+](=O)[O-])s1 [Compound 1, reference compound]	–	–	–	–	–	–	–	–	–	induced recruitment of co-factor NCOR peptide fragment	0	–	–	IL-6 transcript expression (IL-6): significantly repressed IL-6; ABCA1 transcript expression (ABCA1): increased ABCA1 transcript expression
CCCCCNC(=O)N1CCC(CN(Cc2ccc(Cl)cc2)Cc2ccc([N+](=O)[O-])s2)C1 (stereo not drawn) [Compound 2, reference compound]	–	–	–	–	–	–	–	–	–	neither compounds 2 or 3 increased recruitment of the NCOR peptide fragment	–	–	–	IC50 (LXRα): 6.3 µM; inhibition at 20 µM [1]: 20%; IL-6 transcript expression (IL-6): significantly repressed IL-6; ABCA1 transcript expression (ABCA1): increased ABCA1 transcript expression
CCOC(=O)N1CCC(CN(Cc2ccc(Cl)cc2)Cc2ccc([N+](=O)[O-])s2)C1 (stereo not drawn) [Compound 3, reference compound]	365	1.6	45	33	7.93	7.41	30	2.2	–	neither compounds 2 or 3 increased recruitment of the NCOR peptide fragment	–	–	–	inhibition at 20 µM [1]: 14%
Cc1cc(Cl)ccc1CN(Cc1ccc(Cl)cc1)Cc1ccc([N+](=O)[O-])s1 [Compound 4, N-(4-chloro-2-methylbenzyl)-N-(4-chlorobenzyl)-1-(5-nitrothiophen-2-yl)methanamine hydrochloride salt]	2540	0.3	6.67	99	594	180	120	–	1,259 fold	–	0	significant reduction of IL-6 secretion	no measurable effect on ABCA1 levels	effect on BMAL oscillation curve ([1]; synchronized U2OS cells): suppression and shift of the BMAL oscillation curve in a dose-dependent manner; F ([2]; Oral, 1 mg/Kg cassette, mice): 23.4%; half-life [2]: 120 min
O=[N+]([O-])c1ccc(CN(Cc2ccc(Cl)cc2)Cc2ccccc2F)s1 [Compound 6, N-(4-Chlorobenzyl)-N-(2-fluorobenzyl)-1-(5-nitrothiophen-2-yl)methanamine hydrochloride salt]	–	–	–	–	–	–	–	–	–	–	0	–	–	–
Clc1ccc(CN(Cc2cccnc2)Cc2ncc[nH]2)cc1 [Compound 21, N-((1H-Imidazol-2-yl)methyl)-N-(4-chlorobenzyl)-1-(pyridin-3-yl)methanamine]	–	–	–	–	–	–	–	–	–	complete loss of activity	–	–	–	–
N#Cc1ccc(CN(Cc2cccnc2)Cc2cc(F)ccc2F)s1 [Compound 25, 5-(((2,5-Difluorobenzyl)(pyridin-3-ylmethyl)amino)methyl)thiophene-2-carbonitrile]	–	–	–	–	–	–	–	–	–	–	0	–	–	–
C=CC1=C(C)c2cc3[n-]c(cc4[n-]c(cc5nc(cc1n2)C(C)=C5C=C)c(C)c4CCC(=O)O)c(CCC(=O)O)c3C.[Fe+2] [heme, reference compound]	–	–	–	–	–	–	–	–	–	–	–	–	–	BMAL-luciferase suppression ([1]; in-house U2OS reporter assay, single endpoint comparison): > 50%
